According to PMC2670241 (Journal of neurochemistry, 2009):

How the values were obtained:
MOR174-9 (mOR-EG) [1] = molecular target: T1, MOR174-9 (mOR-EG) (Mus musculus, UniProt Q920P2); type: cell-based; conditions: each at 100 μM, 15 sec application
T1 sequence (Q920P2 1-313): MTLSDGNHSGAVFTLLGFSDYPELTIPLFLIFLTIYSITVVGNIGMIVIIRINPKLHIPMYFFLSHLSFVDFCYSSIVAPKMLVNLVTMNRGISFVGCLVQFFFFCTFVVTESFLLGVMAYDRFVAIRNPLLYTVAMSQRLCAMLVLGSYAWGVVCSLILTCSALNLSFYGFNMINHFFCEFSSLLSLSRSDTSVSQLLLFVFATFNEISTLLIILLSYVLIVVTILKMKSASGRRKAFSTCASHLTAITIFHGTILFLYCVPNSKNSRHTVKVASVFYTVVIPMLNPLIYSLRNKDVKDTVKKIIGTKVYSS

[2] = system: oocytes expressing Gαolf and CFTR, but no receptor; assay: Control oocytes expressing Gαolf and CFTR, but no receptor; type: cell-based, Xenopus laevis; conditions: 100 μM, 15 sec application
Procedure, shortened: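 Xenopus oocytes were defolliculated with collagenase B for 2 h at room temperature and injected with human Gαolf (10 ng) and CFTR (1 ng) cRNA in 23 nl water, with no receptor. Under voltage clamp in ND96 (pH 7.5), test compounds from 1 M DMSO stocks, diluted in ND96, were applied for 15 sec. 1 mM IBMX served as receptor-independent CFTR activator. Read-out was current.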

MOR23-1 = MOR23-1 (Mus musculus, UniProt Q8VG01); type: cell-based; conditions: read-out: Response normalized to the response of the same oocyte to 100 μM nonanoic acid
MOR32-11 = MOR32-11 (Mus musculus, UniProt Q8VF06); type: cell-based; conditions: for activation / activation at 3 µM / activation at 10 µM / activation at 30 µM: read-out: Response normalized to the response of the same oocyte to 100 μM nonanoic acid
MOR174-9 (mOR-EG) [3] = molecular target: T1, MOR174-9 (mOR-EG); conditions: ref Abaffy et al., 2006; cited from earlier work
MOR40-4 (S83) = conditions: ref Malnic et al., 1999; cited from earlier work

MOR32-11, sequence (Q8VF06 1-312): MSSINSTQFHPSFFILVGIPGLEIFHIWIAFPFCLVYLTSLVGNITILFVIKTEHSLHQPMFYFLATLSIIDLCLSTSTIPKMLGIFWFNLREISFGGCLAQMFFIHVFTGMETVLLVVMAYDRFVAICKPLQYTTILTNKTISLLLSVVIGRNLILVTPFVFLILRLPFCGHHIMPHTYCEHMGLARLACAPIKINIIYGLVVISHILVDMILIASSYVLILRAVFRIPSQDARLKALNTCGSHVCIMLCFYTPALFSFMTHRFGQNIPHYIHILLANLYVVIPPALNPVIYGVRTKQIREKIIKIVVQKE

| Structure (SMILES) | activation (MOR23-1) | activation (MOR32-11) | activation at 3 µM (MOR32-11) | activation at 10 µM (MOR32-11) | activation at 30 µM (MOR32-11) | also measured |
| --- | --- | --- | --- | --- | --- | --- |
| CCOc1cc(C=O)ccc1O [ethyl vanillin] | – | – | – | – | – | Response of MOR174-9 to odorant (MOR174-9 (mOR-EG) [1]): responds; Response of oocytes expressing Gαolf and CFTR, but no receptor [2]: do not respond |
| C=CCc1ccc(O)c(OC)c1 [eugenol] | – | – | – | – | – | Response of MOR174-9 to odorant (MOR174-9 (mOR-EG) [1]): responds; Response of oocytes expressing Gαolf and CFTR, but no receptor [2]: do not respond |
| O=C(O)CCCCCCCCCC(=O)O [Undecanedioic acid] | 0% | 0% | – | – | – | – |
| CCCCCCCCCCC=O [Undecanal] | 0% | 16 ± 3% | 0% | 0% | 0% | – |
| COc1cc(C=O)ccc1O [vanillin] | – | – | – | – | – | Response of MOR174-9 to odorant (MOR174-9 (mOR-EG) [1]): responds; Response of oocytes expressing Gαolf and CFTR, but no receptor [2]: do not respond |
| CCCCCCCCCCCC(=O)O [Dodecanoic acid] | – | – | 0% | 0% | 0% | – |
| CCCCCCCC=O [Octanal] | 198 ± 27% | 22 ± 6% | 0% | 0% | 0% | activation at 3 µM (MOR23-1): 35 ± 5%; activation at 10 µM (MOR23-1): 76 ± 13%; activation at 30 µM (MOR23-1): 107 ± 7% |
| CCCCCCC(=O)O [Heptanoic acid] | 64 ± 10% | 35 ± 6% | 0% | 13 ± 5% | 40 ± 12% | activation at 3 µM (MOR23-1): 0%; activation at 10 µM (MOR23-1): 10 ± 3%; activation at 30 µM (MOR23-1): 17 ± 4%; Saturation of dose-response at MOR32-11 (MOR32-11; up to a concentration of 1 mM, data not shown): failed to saturate |
| O=C(O)CCCCCCCCCBr [10-Bromo-decanoic acid, 10-bromodecanoic acid] | 0% | 60 ± 4% | 0% | 0% | 0% | – |
| O=C(O)CCCCCBr [6-Bromo-hexanoic acid, 6-bromohexanoic acid] | 61 ± 7% | 0% | – | – | – | activation at 3 µM (MOR23-1): 0%; activation at 10 µM (MOR23-1): 0%; activation at 30 µM (MOR23-1): 22 ± 6% |
| CCCCCCCCCC(=O)O [Decanoic acid] | 0% | 122 ± 8% | 0% | 13 ± 3% | 0% | – |
| C/C=C/c1ccc(OC)c(OC)c1 [methylisoeugenol] | – | – | – | – | – | Antagonism of the response to eugenol of MOR174-9 expressed in oocytes (MOR174-9 (mOR-EG) [3]): can antagonize |
| CCCCCCCCCCCO [Undecanol] | 0% | 6 ± 2% | – | – | – | – |
| CC(C)=CCC/C(C)=C/CO [geraniol] | – | – | – | – | – | Response of MOR174-9 to odorant (MOR174-9 (mOR-EG) [1]): does not respond |
| CCCCCCCCCCC(=O)O [Undecanoic acid] | 0% | 98 ± 22% | 0% | 0% | 26 ± 8% | – |
| O=C(O)CCCCCCCCCCBr [11-Bromo-undecanoic acid] | 0% | 27 ± 10% | 0% | 0% | 0% | – |
| CCCCO [butanol] | – | – | – | – | – | Response of MOR174-9 to odorant (MOR174-9 (mOR-EG) [1]): does not respond |
| C=C(C)[C@H]1CC=C(C)C(=O)C1 [(+) carvone] | – | – | – | – | – | Response of MOR174-9 to odorant (MOR174-9 (mOR-EG) [1]): does not respond |
| CCCCCCCCCCCC=O [Dodecanal] | 0% | 25 ± 3% | 0% | 0% | 0% | – |
| CCCCCCCCO [Octanol] | 100 ± 6% | 0% | – | – | – | activation at 10 µM (MOR23-1): 23 ± 2%; activation at 30 µM (MOR23-1): 68 ± 13% |
| CCCCCCCCC=O [Nonanal] | 0% | 32 ± 6% | 0% | 0% | 0% | – |
| O=C(O)CCCCCCCBr [8-Bromo-octanoic acid, 8-bromooctanoic acid] | 32 ± 6% | 0% | – | – | – | activation at 3 µM (MOR23-1): 0%; activation at 10 µM (MOR23-1): 0%; activation at 30 µM (MOR23-1): 43 ± 8%; Response of MOR40-4 (S83) to odorant (previously shown) (MOR40-4 (S83)): respond |
| CCCCCCCCCO [nonanol] | – | – | – | – | – | Response of MOR40-4 (S83) to odorant (previously shown) (MOR40-4 (S83)): respond |
| CCCCCCCCC(=O)O [Nonanoic acid] | 100% | 100% | 0% | 25 ± 4% | 61 ± 8% | activation at 3 µM (MOR23-1): 0%; activation at 10 µM (MOR23-1): 11 ± 4%; activation at 30 µM (MOR23-1): 48 ± 8%; Response of MOR40-4 (S83) to odorant (previously shown) (MOR40-4 (S83)): respond |
| CCCCCCCCCC=O [Decanal] | 0% | 23 ± 5% | 0% | 0% | 0% | – |
| C=C(C)[C@@H]1CC=C(C)C(=O)C1 [(−) carvone] | – | – | – | – | – | Response of MOR174-9 to odorant (MOR174-9 (mOR-EG) [1]): does not respond |
| COc1ccccc1O [guaiacol] | – | – | – | – | – | Response of MOR174-9 to odorant (MOR174-9 (mOR-EG) [1]): does not respond |
| CCCCCCCC(=O)O [Octanoic acid] | 178 ± 29% | 76 ± 6% | 0% | 27 ± 7% | 83 ± 14% | activation at 3 µM (MOR23-1): 70 ± 11%; activation at 10 µM (MOR23-1): 112 ± 17%; activation at 30 µM (MOR23-1): 158 ± 12%; Response of MOR40-4 (S83) to odorant (previously shown) (MOR40-4 (S83)): respond |
| O=C(O)CCCCCCCCCCCBr [12-Bromo-dodecanoic acid] | 0% | 6 ± 2% | – | – | – | – |
